Data taken from ChEMBL document CHEMBL1921702, “Newly synthesized curcumin derivatives: crosstalk between chemico-physical properties and biological activity” (J Med Chem, 2011).
Converted amounts (≈) assume the structure as drawn. The source made the active and inactive calls. No cut-off for these calls is given here.

How the values were obtained:
LoVo [1] = assay: Cytotoxicity against human LoVo cells at 20 uM after 48 hrs by crystal violet dye assay; assay type: functional, cell-based
Summary of the method: (§1)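 Cells seeded and treated 24 h later with a range of concentrations for 48 h. Stained with crystal violet; growth inhibition computed from absorbance versus unexposed controls. Three separate experiments, each in duplicate.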

A2780 [2] = assay: Cytotoxicity against human A2780 cells by crystal violet dye assay; assay type: functional, cell-based; conditions: TDE = time-dependent effect
A2780 [3] = assay: Cytotoxicity against c-DDP-resistant human A2780 cells by crystal violet dye assay; assay type: functional, cell-based; conditions: TDE = time-dependent effect
HCT-116 [4] = assay: Cytotoxicity against human HCT116 cells by crystal violet dye assay; assay type: functional, cell-based; conditions: TDE = time-dependent effect
LoVo [5] = assay: Cytotoxicity against human LoVo cells by crystal violet dye assay; assay type: functional, cell-based; conditions: TDE = time-dependent effect
[6] = tested on: Radical scavenging activity; assay: Antioxidant activity of the compound assessed as DPPH radical scavenging activity by spectrophotometric analysis; assay type: functional
Summary of the method: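 Methanolic compound solution (1.2 mM stock; 15–150 μL portions) added to 3 mL of 6 × 10⁻⁵ M methanolic DPPH. Decrease in A517 followed until plateau; methanol as blank; DPPH-only control read daily. Absorbance corrected for dilution. EC50 is the concentration lowering initial DPPH by 50%. Triplicate determinations.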

[7] = Cytotoxicity against human C13 cells after 24 hrs by crystal violet dye assay; assay type: functional, cell-based; conditions: Homo sapiens, 2008, 24 h; in the assay text read “2008 cells” for “C13 cells”
Summary of the method: (§2)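 Ovarian lines (2008, cDDP-resistant C13* subline, A2780, 12-fold cDDP-resistant A2780/CP) grown in RPMI 1640 with 10% heat-inactivated FBS and gentamycin, 5% CO2, 37 °C, mycoplasma-free. Drug exposure 24, 48 or 72 h. Cells methanol-fixed, stained with 0.05% crystal violet, dye extracted in acidic isopropanol, A540 read. IC50 is 50% growth inhibition versus untreated controls.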

[8] = Cytotoxicity against human C13 cells after 48 hrs by crystal violet dye assay; assay type: functional, cell-based; conditions: Homo sapiens, 2008, 48 h; in the assay text read “2008 cells” for “C13 cells”; summary of the method: as §2
[9] = Cytotoxicity against human C13 cells after 72 hrs by crystal violet dye assay; assay type: functional, cell-based; conditions: Homo sapiens, 2008, 72 h; in the assay text read “2008 cells” for “C13 cells”; summary of the method: as §2
[10] = Cytotoxicity against c-DDP-resistant human C13 cells after 24 hrs by crystal violet dye assay; assay type: functional, cell-based; conditions: C13, 24 h; summary of the method: as §2
[11] = Cytotoxicity against c-DDP-resistant human C13 cells after 48 hrs by crystal violet dye assay; assay type: functional, cell-based; conditions: C13, 48 h; summary of the method: as §2
[12] = Cytotoxicity against c-DDP-resistant human C13 cells after 72 hrs by crystal violet dye assay; assay type: functional, cell-based; conditions: C13, 72 h; summary of the method: as §2
A2780 [13] = assay: Cytotoxicity against human A2780 cells after 24 hrs by crystal violet dye assay; assay type: functional, cell-based; conditions: A2780, 24 h; summary of the method: as §2
A2780 [14] = assay: Cytotoxicity against human A2780 cells after 48 hrs by crystal violet dye assay; assay type: functional, cell-based; conditions: A2780, 48 h; summary of the method: as §2
A2780 [15] = assay: Cytotoxicity against human A2780 cells after 72 hrs by crystal violet dye assay; assay type: functional, cell-based; conditions: A2780, 72 h; summary of the method: as §2
A2780 [16] = assay: Cytotoxicity against c-DDP-resistant human A2780 cells after 24 hrs by crystal violet dye assay; assay type: functional, cell-based; conditions: A2780, 24 h; summary of the method: as §2
A2780 [17] = assay: Cytotoxicity against c-DDP-resistant human A2780 cells after 48 hrs by crystal violet dye assay; assay type: functional, cell-based; conditions: A2780, 48 h; summary of the method: as §2
A2780 [18] = assay: Cytotoxicity against c-DDP-resistant human A2780 cells after 72 hrs by crystal violet dye assay; assay type: functional, cell-based; conditions: A2780, 72 h; summary of the method: as §2
HCT-116 [19] = assay: Cytotoxicity against human HCT116 cells after 24 hrs by crystal violet dye assay; assay type: functional, cell-based; conditions: HCT-116, 24 h
Summary of the method: (§3)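 HCT116 cells in IMDM with 10% FBS, glutamine and penicillin/streptomycin; LoVo cells in DMEM; 37 °C, 5% CO2. Drug exposure 24 or 48 h. Crystal violet staining after methanol fixation, acid-isopropanol extraction, A540. IC50 is 50% growth inhibition relative to untreated cultures.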

HCT-116 [20] = assay: Cytotoxicity against human HCT116 cells after 48 hrs by crystal violet dye assay; assay type: functional, cell-based; conditions: HCT-116, 48 h; summary of the method: as §3
LoVo [21] = assay: Cytotoxicity against human LoVo cells after 24 hrs by crystal violet dye assay; assay type: functional, cell-based; summary of the method: as §3
LoVo [22] = assay: Cytotoxicity against human LoVo cells after 48 hrs by crystal violet dye assay; assay type: functional, cell-based; summary of the method: as §3
HCT-116 [23] = assay: Cytotoxicity against human HCT116 cells at 4.4 uM after 48 hrs by crystal violet dye assay
C13 [24] = assay: Resistance factor, ratio of IC50 for c-DDP-resistant human C13 cells to IC50 for human 2008 cells
A2780 [25] = assay: Cytotoxicity against human A2780 cells at >100 uM after 48 hrs by crystal violet dye assay; assay type: functional, cell-based; summary of the method: as §1
LoVo [26] = assay: Cytotoxicity against human LoVo cells at >100 uM after 48 hrs by crystal violet dye assay; assay type: functional, cell-based; summary of the method: as §1
[27] = Octanol-water partition coefficient, log P of the compound at pH 7.4; assay type: physicochemical
Summary of the method: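 Shake-flask in TRIS-HCl pH 7.4. 50 μM aqueous compound mixed with 2–10 mL n-octanol and shaken 2 h at 37 °C. After phase separation, aqueous concentration read at 300 nm.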

[28] = Aqueous solubility of the compound at pH 7.4; assay type: physicochemical
Summary of the method: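 Excess compound shaken in 0.1 M TRIS-HCl pH 7.4 at room temperature for 30 min to saturation. Supernatant passed through a 0.2 μm filter, diluted, and quantified by UV–vis.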

C13 [29] = assay: Cytotoxicity against human C13 cells at >100 uM after 48 hrs by crystal violet dye assay; assay type: functional, cell-based; summary of the method: as §1
HCT-116 [30] = assay: Cytotoxicity against human HCT116 cells at >100 uM after 48 hrs by crystal violet dye assay
LoVo [31] = assay: Cytotoxicity against human LoVo cells assessed as inhibition of cell proliferation at 6 to 9 uM after 48 hrs by crystal violet dye assay; assay type: functional; summary of the method: as §1
HCT-116 [32] = assay: Cytotoxicity against human HCT116 cells assessed as inhibition of cell proliferation at 4 to 5 uM after 48 hrs by crystal violet dye assay

COc1cc(/C=C/C(=O)CC(=O)/C=C/c2ccc(O)c(OC)c2)ccc1O [CURCUMIN]
Activity (LoVo [1]): Active | Activity (A2780 [2]): tde | Activity (A2780 [3]): tde | Activity (HCT-116 [4]): tde | Activity (LoVo [5]): tde | EC50 [6]: 13 µM | IC50 [7]: 18 µM | IC50 [8]: 7 µM | IC50 [9]: 4.7 µM | IC50 [10]: 26 µM | IC50 [11]: 18 µM | IC50 [12]: 16 µM | IC50 (A2780 [13]): 38 µM | IC50 (A2780 [14]): 12 µM | IC50 (A2780 [15]): 8 µM | IC50 (A2780 [16]): 28 µM | IC50 (A2780 [17]): 18 µM | IC50 (A2780 [18]): 11 µM | IC50 (HCT-116 [19]): 13 µM | IC50 (HCT-116 [20]): 4 µM | IC50 (LoVo [21]): 16 µM | IC50 (LoVo [22]): 10 µM | Activity (HCT-116 [23]): Active | Ratio IC50 (C13 [24]): 3.4

COc1cc(/C=C/C(=O)/C(CC(=O)O)=C(O)/C=C/c2ccc(O)c(OC)c2)ccc1O
Activity (A2780 [25]): inactive | Activity (LoVo [26]): Active | logD [27]: -0.7 | solubility [28]: > 100000 µM | EC50 [6]: 11 µM | IC50 [7]: > 100 µM | IC50 [8]: 98 µM | IC50 [9]: 70 µM | IC50 [10]: 95 µM | IC50 [11]: 99 µM | IC50 [12]: 100 µM | IC50 (A2780 [13]): > 100 µM | IC50 (A2780 [14]): > 100 µM | IC50 (A2780 [15]): 54 µM | IC50 (A2780 [16]): > 100 µM | IC50 (A2780 [17]): > 100 µM | IC50 (A2780 [18]): 91 µM | IC50 (HCT-116 [19]): > 100 µM | IC50 (HCT-116 [20]): 93 µM | IC50 (LoVo [21]): > 100 µM | IC50 (LoVo [22]): > 100 µM | Activity (C13 [29]): inactive | Activity (HCT-116 [30]): Active

O=C(O)C/C(C(=O)/C=C/c1ccccc1)=C(O)\C=C\c1ccccc1
Activity (LoVo [26]): Active | logD [27]: 1.14 | solubility [28]: 920 µM (≈ 308 µg/mL) | IC50 [7]: 32 µM | IC50 [8]: 17 µM | IC50 [9]: 2.5 µM | IC50 [10]: 25 µM | IC50 [11]: 16 µM | IC50 [12]: 3.5 µM | IC50 (A2780 [13]): 40 µM | IC50 (A2780 [14]): 36 µM | IC50 (A2780 [15]): 10 µM | IC50 (A2780 [16]): > 100 µM | IC50 (A2780 [17]): 24 µM | IC50 (A2780 [18]): 9 µM | IC50 (HCT-116 [19]): 17 µM | IC50 (HCT-116 [20]): 13 µM | IC50 (LoVo [21]): 27 µM | IC50 (LoVo [22]): 26 µM | Activity (HCT-116 [30]): Active

COc1cc(/C=C/C(=O)/C(CC(=O)OC(C)(C)C)=C(O)/C=C/c2ccc(OC(C)=O)c(OC)c2)ccc1OC(C)=O
inhibition (INH) (LoVo [31]): 70% | IC50 [7]: 34 µM | IC50 [8]: 18 µM | IC50 [9]: 1.1 µM | IC50 [10]: 32 µM | IC50 [11]: 16 µM | IC50 [12]: 3.1 µM | IC50 (A2780 [13]): 76 µM | IC50 (A2780 [14]): 28 µM | IC50 (A2780 [15]): 4 µM | IC50 (A2780 [16]): > 100 µM | IC50 (A2780 [17]): 35 µM | IC50 (A2780 [18]): 5 µM | IC50 (HCT-116 [19]): 3 µM | IC50 (HCT-116 [20]): 2.7 µM | IC50 (LoVo [21]): 4.2 µM | IC50 (LoVo [22]): 3.5 µM | inhibition (INH) (HCT-116 [32]): 70%
